Assay outcomes (PubChem BioAssay)
PolyA inhibitor – inhibitors of polyadenylation in S. cerevisiae | AID 1875 | activity score, % at 12 µM | actives 0.02% (n = 300,000) | S. cerevisiae SKY197-pL101 polyadenylation reporter, beta-gal luminescence; efflux-impaired pdr1/pdr3 knockout yeast; score 100 = 6 SD above DMSO;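 active = lowest replicate activity score at least 50, where 100 means six control SD above control mean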;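 also: yeast exposed to compound for 9 h at 30 °C; higher score means more reporter readthrough which indicates perturbed polyadenylation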
T cruzi inh – T. cruzi replication inhibition; T. cruzi beta-gal in NIH3T3, luminescence, 90 h; inhibition, % (concentration not given with the values); actives 1.4% (n = 300,000); AID 1885;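 active = mean inhibition across valid replicates above about 55%, limit read from the data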;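 also: signal also drops with host cell toxicity which is not excluded here; 0% = plate median of DMSO wells and 100% = zero luminescence signal; higher percent means less beta-gal luminescence so fewer parasites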
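System: Mouse NIH/3T3 fibroblasts infected with β-gal-expressing T. cruzi Tulahuen C4 | Quantity: NIH/3T3 cells, 5,000 per well | Reagent: 5000 reporter trypomastigotes per well | Dosing: Compound pinned at 50 nL/well, DMSO | Schedule: 3 h host attachment, then at least 90 h co-culture | Detection: GalScreen luminescence, 60 min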
Calb FLC – affects C. albicans growth with fluconazole; C. albicans CaCi-2 (fluconazole-resistant clinical isolate) + fluconazole, Alamar Blue growth, 48 h; growth inhibition, % (no concentration beside the values); actives 0.57% (n = 300,000);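 active = growth inhibition above about 58% in most replicates, limit read from the data, passing the limit was not always enough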;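 also: all wells also contain fluconazole at 8 µg/ml as a sub-toxic cotreatment; 0% = median of DMSO wells and 100% = median of geldanamycin control wells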
CSC inhib – blocks cancer stem cells | cancer stem cell-like cells viability, luminescence | actives 1.1% (n = 300,000) | inhibition, % at 7.5 µM; in the data active = inhibition above about 75%; tested in HMLE shEcad cells
HIF act – HIF pathway transcriptional activation. U2OS HRE-luciferase reporter, luminescence; normalized: DMSO 0%, desferrioxamine 100%. activation, % at 7.5 µM (by protocol). actives 0.32% (n = 300,000). AID 1910;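 active = mean activation of at least 10% of the iron chelator positive control signal, with at least half of replicates also reaching 10%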
Beta apoptosis – blocks beta cell apoptosis; INS-1E cytokine-induced death, ATP luminescence, 48 h; percent of positive-control rescue, neutral wells zero; actives 0.8% (n = 300,000); protection from apoptosis, % (no concentration beside the values);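 active = Every replicate reaches about 75%, or at least half do and their mean reaches it too, limit read from the data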;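 also: 0% = cytokine-treated negative control wells and 100% = positive control rescue; higher means more ATP so stronger rescue from cytokine killing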
* marks the source's active call; other numbers are inactive results; ? = inconclusive; nt = not tested or not shown. Only some compounds are listed: those with a hit (about 3.1% of all), similar ones and a draw of the others.

SMILES	PolyA inhibitor	T cruzi inh	Calb FLC	CSC inhib	HIF act	Beta apoptosis
Cc1ccc(Nc2nc(N/N=C/c3c[nH]c4ccccc34)nc(N3CCOCC3)n2)cc1	-0.9	41.2	21.5	nt	0.7	-6.3
COc1ccccc1NC(=S)N(Cc1cccnc1)Cc1ccco1	-2.0	30.4	3.1	-9.6	-1.1	-3.1
COc1cccc(CC2(CO)CCCN(Cc3ccccc3Cl)C2)c1 (stereo not drawn)	14.2	25.9	2.6	42.5	-0.4	-7.9
Cc1nn(-c2ccccc2)c(Cl)c1C(=O)OCC(=O)NCCc1ccccc1	-14.1	-15.2	26.5	10.2	0.0	-1.7
Oc1[nH]c2ccccc2c1N=NC(=S)NCC1CCCO1 (stereo not drawn)	-5.9	-20.2	52.7	-3.3	0.0	3.0
CCOC(=O)c1c(NC(=O)CCl)sc(CN(C)C)c1-c1ccccc1	-7.1	-0.6	-27.9	-5.0	-0.3	-13.8
CC1=NN(c2ccc(C)cc2)C(=O)/C1=C\C=C\c1ccccc1	-9.1	-8.6	5.4	78.0*	0.2	8.7
C=CCCCN(Cc1ccccc1)S(=O)(=O)c1ccccc1Br	-8.8	21.9	2.8	39.2	-0.4	-0.9
O=C(CCc1nc2ccccc2c(=O)[nH]1)N1CCN(C/C=C/c2ccccc2)CC1	-3.2	81.7*	-7.7	4.1	-0.1	11.3
N#CCc1nn(Cc2ccc(F)cc2)c(=O)c2ccccc12	-14.6	7.2	-1.3	-6.0	0.5	-2.5
O=C(O)c1cccc(-n2cc(-c3cccc(C(F)(F)F)c3)cn2)c1	8.8	0.2	-7.8	10.5	0.3	-0.5
Cc1cc(C)c(C(=O)Nc2ccc(Br)c(C(F)(F)F)c2)c(C)c1	-5.9	22.6	1.5	2.9	0.2	7.0
COc1ccc(C(=O)/C=C/c2ccc(N3CCCCC3)c([N+](=O)[O-])c2)cc1	-16.8	5.6	-0.9	?	2.8	9.4
Cc1c([N+](=O)[O-])cc(C(=O)Nc2ccc(Cc3ccncc3)cc2)cc1[N+](=O)[O-]	-7.8	59.3*	-31.6	60.9	-0.3	-0.8
CCOc1ccc(NC(=O)C2(c3ccc(OC)c(OC)c3)CCCC2)cc1	-2.2	-7.1	-3.7	-11.0	-0.4	-0.2
COC(=O)C1=C(C)N(Cc2ccccc2)C(=NCc2cccc(C(F)(F)F)c2)N[C@H]1c1cccc(C(F)(F)F)c1	nt	nt	nt	nt	nt	99.1*
CN1CCN(c2ccc(S(=O)(=O)N3CCCCC3)cc2NC(=O)COc2ccc(F)cc2)CC1	-1.7	64.4*	-9.5	-3.7	-1.5	9.0
COc1ccc2sc(N(CCN(C)C)C(=O)c3cc(Cl)sc3Cl)nc2c1	6.8	53.9	-4.5	-13.2	nt	-10.7
Cc1ccc(-n2ncc(C(=O)Nc3cc(Cl)ccc3Cl)c2C2CCNCC2)cc1	3.2	25.7	0.5	17.5	-0.3	-7.3
C[C@H]1[C@H](C)CC[C@]2(C)CC[C@]3(C)C(=CC(=O)C4[C@@]5(C)CC[C@H](O)C(C)(C)C5CC[C@]43C)[C@H]12 (stereo partly drawn)	nt	nt	nt	98.2*	nt	4.6
ONC=Nc1cccc2nonc12	-20.0	0.5	-4.0	-0.4	11.8*	-0.9
O=C1/C(=C/c2ccncc2)SC(=S)N1Cc1ccccc1	-8.9	5.3	-1.7	58.1	0.3	nt
CCN(CC)c1nc(-c2ccccn2)nc(-c2ccccc2)c1C#N	-36.8	57.9*	102.9*	-14.9	0.5	nt
Cc1ccccc1C1C(C#N)=C2NC(=O)c3c(sc4c3CCCCC4)N2C2=C1C(=O)CC(C)(C)C2 (stereo not drawn)	-1.7	-7.6	?	15.4	-1.1	0.0
COc1ccc(NC(=O)CS(=O)CC(=O)N2CCN(C3CCCC3)CC2)cc1 (stereo not drawn)	0.5	-2.0	-1.1	-8.9	0.6	2.1
Cc1cc(C)c2[nH]c(O)c(N=NC(=S)NCC3CCCO3)c2c1 (stereo not drawn)	0.7	-22.7	23.9	2.0	-0.2	2.6
O=C(Nc1ccc(Cc2ccncc2)cc1)c1ccc(Cl)c([N+](=O)[O-])c1	-11.9	10.6	41.9	33.9	-1.2	10.1
CCOC(=O)c1c(NC(=O)/C=C/C(=O)O)sc(C)c1-c1ccc(Cl)cc1	-24.7	22.7	23.0	75.2*	-0.8	7.5
CSc1nc(Cl)c(C#N)c(-c2ccc(C)cc2)n1	-7.6	-0.3	81.3*	10.7	-0.2	3.3
O=C(NCc1ccccc1)C1CC(=O)N(C2CCCCC2)C1 (stereo not drawn)	18.4	-7.3	0.2	-15.6	0.2	-3.9
